From ChEMBL document CHEMBL3112497, “Functionally Optimized Neuritogenic Farinosone C Analogs: SAR-Study and Investigations on Their Mode of Action” (ACS Med Chem Lett, 2014)
The source made the active and inactive calls. The calls are words filed in the database; no cut-off is given here.

What was measured:
PC-12 [1] = test: Neuritogenic activity in rat PC12 cells assessed as induction of neuronal differentiation at 50 uM after 2 days by Giemsa staining-based phase contrast microscopic analysis; format: functional, cell-based
Method in brief: (§1)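 PC12 neurite outgrowth assay (modified procedure) with 2-day incubation; compounds at 50, 20, 10, 5 or 1 μM. Positive control NGF 20 ng mL-1, solvent control DMSO 0.1%. Mean ± SEM, n = 3; unpaired t test, 95% confidence interval.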

U-937 [2] = test: Inhibition of anandamide membrane transporter in human U937 cells assessed as inhibition of [3H]-AEA uptake at 10 uM preincubated for 10 to 30 mins followed by [3H]-AEA addition measured after 5 mins by liquid scintillation counting analysis relative to control; format: cell-based
[3] = molecular target: T1, Fatty-acid amide hydrolase 1 (Homo sapiens) (UniProt O00519); test: Inhibition of FAAH (unknown origin) at 1 uM
T1 sequence (whole entry): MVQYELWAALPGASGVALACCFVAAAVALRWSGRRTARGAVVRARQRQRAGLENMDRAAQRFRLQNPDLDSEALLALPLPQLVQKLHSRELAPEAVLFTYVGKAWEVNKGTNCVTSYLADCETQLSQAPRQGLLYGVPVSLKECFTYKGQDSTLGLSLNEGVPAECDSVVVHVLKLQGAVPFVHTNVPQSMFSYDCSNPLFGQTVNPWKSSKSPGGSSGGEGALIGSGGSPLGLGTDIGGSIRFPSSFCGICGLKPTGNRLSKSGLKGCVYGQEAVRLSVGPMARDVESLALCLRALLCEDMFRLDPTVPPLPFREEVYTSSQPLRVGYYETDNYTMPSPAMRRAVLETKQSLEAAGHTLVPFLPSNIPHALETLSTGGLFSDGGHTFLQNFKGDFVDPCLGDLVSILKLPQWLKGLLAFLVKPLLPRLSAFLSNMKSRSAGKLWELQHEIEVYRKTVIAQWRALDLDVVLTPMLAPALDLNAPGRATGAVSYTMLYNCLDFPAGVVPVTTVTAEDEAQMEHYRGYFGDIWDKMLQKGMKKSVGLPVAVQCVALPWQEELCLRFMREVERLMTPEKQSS
Method in brief: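 FAAH activity measured with compounds at 1 μM.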

[4] = Cytotoxicity against rat PC12 cells at 10 uM; format: cell-based; conditions: pc-12, 10 µM
Cannabinoid receptor 1 = Cannabinoid receptor 1 (Homo sapiens, UniProt P21554); test: Displacement of [3H]-CP55940 from human CB1 receptor expressed in CHO cell membranes after 90 mins by scintillation counting analysis
Cannabinoid receptor 1, sequence (P21554 whole entry): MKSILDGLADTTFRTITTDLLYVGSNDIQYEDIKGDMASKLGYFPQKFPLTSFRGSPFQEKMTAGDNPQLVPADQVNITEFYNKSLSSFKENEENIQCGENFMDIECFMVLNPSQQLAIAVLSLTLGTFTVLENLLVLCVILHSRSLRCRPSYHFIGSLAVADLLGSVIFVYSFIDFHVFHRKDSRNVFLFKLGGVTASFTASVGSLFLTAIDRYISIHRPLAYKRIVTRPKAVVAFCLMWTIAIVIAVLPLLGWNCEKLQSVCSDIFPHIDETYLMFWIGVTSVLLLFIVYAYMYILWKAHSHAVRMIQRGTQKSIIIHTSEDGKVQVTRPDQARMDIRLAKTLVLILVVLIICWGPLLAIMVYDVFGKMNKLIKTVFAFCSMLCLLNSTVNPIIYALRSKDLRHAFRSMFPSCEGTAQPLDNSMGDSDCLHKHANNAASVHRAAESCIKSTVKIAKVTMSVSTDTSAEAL
Method in brief: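 Membranes from CHO cells stably transfected with human CB1 incubated 90 min at 30 °C with varying compound concentrations and 0.5 nM [3H]-CP55940; WIN55,212-2 as positive control. Mean ± SD, n = 2–3.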

PC-12 [5] = test: Neuritogenic activity in rat PC12 cells assessed as induction of neuronal differentiation at 1 uM after 2 days by Giemsa staining-based phase contrast microscopic analysis; format: functional, cell-based; method in brief: as §1
[6] = Cytotoxicity against rat PC12 cells at 1 uM; format: cell-based; conditions: pc-12, 1 µM
PC-12 [7] = test: Neuritogenic activity in rat PC12 cells in presence of CB1 antagonist rimonabant/AM251; format: functional, cell-based
Method in brief: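 PC12 cells co-treated with the CB1 antagonists rimonabant (1 μM and 100 nM) or AM251 (3 μM and 100 nM) alongside the differentiation-inducing compound, in the neurite outgrowth assay.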

[8] = Inhibition of anandamide membrane transporter in human U937 cells assessed as inhibition of [3H]-AEA uptake preincubated for 10 to 30 mins followed by [3H]-AEA addition measured after 5 mins by liquid scintillation counting analysis; format: cell-based; conditions: u-937
Method in brief: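 [3H]AEA transport in human U937 leukemic monocyte lymphoma cells; EC50 and maximal inhibition taken from concentration-dependent curves, n = 3–5.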

U-937 [9] = test: Potency index, ratio of UCM707 EC50 to compound EC50 for anandamide membrane transporter in human U937 cells; format: cell-based
PC-12 [10] = test: Neuritogenic activity in rat PC12 cells assessed as induction of neuronal differentiation at 10 uM after 2 days by Giemsa staining-based phase contrast microscopic analysis; format: functional, cell-based; method in brief: as §1
[11] = Cytotoxicity against rat PC12 cells at 50 uM; format: cell-based; conditions: pc-12, 50 µM
PC-12 [12] = test: Neuritogenic activity in rat PC12 cells at 100 nM; format: functional, cell-based
PC-12 [13] = test: Neuritogenic activity in rat PC12 cells assessed as induction of neuronal differentiation at 20 uM after 2 days by Giemsa staining-based phase contrast microscopic analysis; format: functional, cell-based; method in brief: as §1
PC-12 [14] = test: Neuritogenic activity in rat PC12 cells assessed as induction of neuronal differentiation at 5 uM after 2 days by Giemsa staining-based phase contrast microscopic analysis; format: functional, cell-based; method in brief: as §1

For `O=C(CCC(=O)N[C@@H](CO)Cc1ccc(O)cc1)N[C@H](CO)Cc1ccc(O)cc1`, the Activity (PC-12 [1]) was “Active”, the inhibition (U-937 [2]) was 20% and the inhibition [3] was “Active”.
With `CCC(=O)N[C@H](COC(=O)CC)Cc1ccc(O)cc1` the Activity (PC-12 [1]) was “inactive”.
With `OCCCCCCCCCCCCCCCN[C@H](CO)Cc1ccc(O)cc1` the Activity [4] was “Toxic”, the Ki (Cannabinoid receptor 1) was 530 nM and the Activity (PC-12 [5]) was “inactive”. The Activity [6] was “Non-toxic”.
For `CCCCC/C=C\C/C=C\CCCCCCCC(=O)N[C@H](CO)Cc1ccc(O)cc1`, the Activity (PC-12 [7]) was “Active”, the Ki (Cannabinoid receptor 1) was 810 nM and the Imax (U-937 [2]) was 52%. For the same compound, the EC50 [8] was 228 nM, the Ratio EC50 (U-937 [9]) was 10 and the Activity (PC-12 [10]) was “Active”.
For `CC(C)(C)C(=O)N[C@H](CO)Cc1ccc(O)cc1`, the Activity (PC-12 [1]) was “inactive”.
In the case of `CCC(=O)N[C@@H](Cc1ccc(O)cc1)C(=O)O`, the Activity (PC-12 [1]) is reported as “Active”, the inhibition (U-937 [2]) is reported as 20% and the inhibition [3] is reported as “Active”.
With `O=C(CCCCCCCO)N[C@H](CO)Cc1ccc(O)cc1` the Activity (PC-12 [1]) was “Active”, the inhibition (U-937 [2]) was 20% and the inhibition [3] was “Active”. For the same compound, the Activity (PC-12 [10]) was “Active”.
For `CCCCCCCCC(=O)N[C@H](CO)Cc1ccc(O)cc1`, the Activity (PC-12 [1]) was “inactive”.
For `O=C(CCCc1cn(C23CC4CC(CC(C4)C2)C3)nn1)N[C@H](CO)Cc1ccc(O)cc1`, the Activity (PC-12 [1]) was “inactive”.
For `CCC(=O)N[C@H](CO)Cc1ccc(OC)cc1`, the Activity (PC-12 [1]) was “inactive”.
With `CCCN[C@H](CO)Cc1ccc(O)cc1` the Activity (PC-12 [1]) was “inactive”.
With `CCC(=O)NCCc1ccc(O)cc1` the Activity [11] was “Toxic” and the Activity (PC-12 [1]) was “inactive”.
In the case of `CC/C=C\C/C=C\C/C=C\CCCCCCCCN[C@H](CO)Cc1ccc(O)cc1`, the Activity [4] is reported as “Toxic”, the Imax (U-937 [2]) is reported as 60% and the EC50 [8] is reported as 966 nM. The Activity (PC-12 [5]) was “inactive” and the Activity [6] was “Non-toxic”.
With `CCC(=O)N[C@H](CO)Cc1ccc(O)cc1` the Activity (PC-12 [1]) was “Active”.
With `CCC(=O)N[C@H](COC)Cc1ccc(O)cc1` the Activity (PC-12 [1]) was “inactive”.
For `CCC(=O)N[C@H](CO)Cc1ccccc1`, the Activity (PC-12 [1]) was “inactive”.
In the case of `CC(C)C(=O)N[C@H](CO)Cc1ccc(O)cc1`, the Activity (PC-12 [1]) is reported as “inactive”.
With `CCCCC/C=C\C/C=C\C/C=C\C/C=C\CCC(C)C(=O)NCCF` (configuration not stated) the Activity (PC-12 [12]) was “inactive”.
In the case of `CCC(=O)N[C@H](COC)Cc1ccc(OC)cc1`, the Activity (PC-12 [1]) is reported as “inactive”, the inhibition (U-937 [2]) is reported as 20% and the inhibition [3] is reported as “Active”.
In the case of `CCC(=O)N[C@H](CO)Cc1ccc(OC(=O)CC)cc1`, the Activity (PC-12 [1]) is reported as “inactive”.
With `CCCCCCCCCCCCCCCCN[C@H](CO)Cc1ccc(O)cc1` the Activity [4] was “Toxic”, the Activity (PC-12 [5]) was “inactive” and the Activity [6] was “Non-toxic”.
In the case of `O=C(CCCCCCCCCCCCCCO)N[C@H](CO)Cc1ccc(O)cc1`, the Imax (U-937 [2]) is reported as 73%, the EC50 [8] is reported as 757 nM and the Activity (PC-12 [10]) is reported as “inactive”.
In the case of `CC(/C=C/C(=O)NC(CO)Cc1ccc(O)cc1)=C\C(C)CC(=O)O` (configuration not stated), the Activity (PC-12 [13]) is reported as “Active”.
For `O=C(N[C@H](CO)Cc1ccc(O)cc1)c1ccccc1`, the Activity [11] was “Non-toxic”, the inhibition (U-937 [2]) was 20% and the inhibition [3] was “Active”.
In the case of `CCC(=O)N[C@@H](CO)Cc1ccc(O)cc1`, the Activity (PC-12 [1]) is reported as “inactive”.
In the case of `CCC(=O)NCCc1ccc(O)c(O)c1`, the Activity [11] is reported as “Toxic” and the Activity (PC-12 [14]) is reported as “inactive”.
`CCCCC/C=C\C/C=C\C/C=C\C/C=C\CCCC(=O)NCCc1ccoc1` gave an Imax (U-937 [2]) of 80% and an EC50 [8] of 1800 nM.
In the case of `CCCCC/C=C\C/C=C\CCCCCCCCN[C@H](CO)Cc1ccc(O)cc1`, the Activity [4] is reported as “Toxic”, the Imax (U-937 [2]) is reported as 51% and the EC50 [8] is reported as 975 nM. The Activity (PC-12 [5]) was “inactive” and the Activity [6] was “Non-toxic”.
